{"data": "Measurements gathered from unrelated publications"}
{"SMILES": "NCC(=O)Nc1ccc(-n2nc(C(F)(F)F)cc2-c2ccc3c(ccc4ccccc43)c2)cc1", "test system": "mouse, plasma", "conditions": "oral, 80 mg/kg, single dose", "endpoint": "AUC(0-inf)", "result": "81800 ng·h/mL"}
{"SMILES": "CN[C@H](CC(C)C)C(=O)N[C@H]1C(=O)N[C@@H](CC(N)=O)C(=O)N[C@H]2C(=O)NC3C(=O)N[C@H](C(=O)N[C@H](C(=O)NCCC[N+](C)(C)C)c4cc(O)cc(O)c4-c4cc3ccc4O)[C@H](O)c3ccc(c(Cl)c3)Oc3cc2cc(c3OC2OC(CO)C(O)[C@H](O)[C@@H]2O[C@H]2CC(C)(NCc3ccc(-c4ccc(Cl)cc4)cc3)[C@H](O)[C@H](C)O2)Oc2ccc(cc2Cl)[C@H]1O (some centres unmarked)", "test system": "mouse, plasma", "conditions": "intravenous, 50 mg/kg", "endpoint": "AUC", "result": "430000 ng·h/mL"}
{"SMILES": "C[C@]12CC[C@H](n3ccnc3)CC1=CC[C@@H]1[C@@H]2CC[C@]2(C)C(n3cnc4ccccc43)=CC[C@@H]12.Cl.Cl", "test system": "male CD-1 mouse, plasma", "conditions": "oral, 10 mg/kg", "endpoint": "AUC(0-t)", "result": "32500 ng·h/mL"}
{"SMILES": "CCN(CC)CCCC[C@H](NC(=O)[C@H](CC(C)C)NC(=O)[C@H](C)NC(=O)[C@H](Cc1ccccc1)NC(=O)c1ccc(C(C)(C)C)cc1)C(=O)N[C@@H](CO)C(=O)OC", "test system": "male Swiss mouse, blood", "conditions": "intravenous, 3 mg/kg", "endpoint": "AUC(0-inf)", "result": "1890 ng·h/mL"}
{"SMILES": "Cc1cc(C)nc(Nc2ncc(C(=O)NCCc3c(C)[nH]c4ccccc34)cn2)c1", "test system": "C57BL/6 mouse, plasma", "conditions": "intraperitoneal, 8.8 mg/kg", "endpoint": "AUC(0-inf)", "result": "1050 ng·h/mL"}
{"SMILES": "CN1CCCCC1Cn1cc(C(=O)c2cc([N+](=O)[O-])ccc2I)c2ccccc21 (racemic)", "test system": "mouse, plasma", "conditions": "intravenous, 25 mg/kg", "endpoint": "AUC", "result": "5830 ng·h/mL"}
{"SMILES": "CCC[C@@](N)(CO)CCc1ccc(OCCCCCC(C)C)cc1", "test system": "mouse, plasma", "conditions": "oral, 50 mg/kg", "endpoint": "AUC(0-t)", "result": "5.02 µM·h"}
{"SMILES": "Cc1ncc2n1-c1ccc(Cl)cc1C(c1ccccc1F)=NC2", "test system": "mouse, plasma", "conditions": "intravenous, 0.3 mg/kg", "endpoint": "AUC(0-inf)", "result": "0.15 µM·h"}
